Active and inactive are the calls of the source. The calls are words filed in the database; no cut-off is given here.
Tests used:
[1] = target: T1, Cellular tumor antigen p53 (Homo sapiens, UniProt P04637); experiment: Activation of p53 in human NUGC4 cells assessed as change in STAT1 mRNA level at 60 uM after 18 hrs by RT-PCR method relative to control; assay type: cell-based; conditions: read-out: FC
[2] = system: Cellular tumor antigen p53 (Homo sapiens), P04637 [Y220C]; experiment: Activation of p53 Y220C mutant in human NUGC3 cells assessed as change in F0X03 mRNA level at 60 uM after 18 hrs by RT-PCR method relative to control; assay type: cell-based
In short: (§1)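 p53 signalling qPCR array covering 84 genes. Cells were exposed for 18 h, with 0.5% DMSO in both compound and control samples. Total RNA was extracted and purified. Fold-changes were calculated by ΔΔCt using β2-microglobulin (B2M) as the housekeeping gene. Two independent biological replicates were run per cell line.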

[3] = system: Cellular tumor antigen p53 (Homo sapiens), P04637 [Y220C]; experiment: Activation of p53 Y220C mutant in human NUGC3 cells assessed as change in CDKN2A mRNA level at 60 uM after 18 hrs by RT-PCR method relative to control; assay type: cell-based; in short: as §1
[4] = target: T1, Cellular tumor antigen p53; experiment: Activation of p53 in human NUGC4 cells assessed as change in SESN2 mRNA level at 60 uM after 18 hrs by RT-PCR method relative to control; assay type: cell-based; conditions: read-out: FC
[5] = target: T1, Cellular tumor antigen p53; experiment: Activation of p53 in human NUGC4 cells assessed as change in CHEK2 mRNA level at 60 uM after 18 hrs by RT-PCR method relative to control; assay type: cell-based; conditions: read-out: FC
In short: (§2)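 p53 signaling qPCR array of 84 p53-pathway genes. Cells were treated in 6-well plates for 18 h with 0.5% DMSO in compound and control samples. Total RNA was extracted and fold-changes were obtained by the ΔΔCt method against untreated control, with β2-microglobulin (B2M) as housekeeping gene. Two independent biological replicates per cell line.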

[6] = target: T1, Cellular tumor antigen p53; experiment: Activation of p53 in human NUGC4 cells assessed as change in EGR1 mRNA level at 60 uM after 18 hrs by RT-PCR method relative to control; assay type: cell-based; conditions: read-out: FC; in short: as §2
[7] = target: T1, Cellular tumor antigen p53; experiment: Activation of p53 in human NUGC4 cells assessed as change in BAX mRNA level at 60 uM after 18 hrs by RT-PCR method relative to control; assay type: cell-based; conditions: read-out: FC
In short: (§3)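 p53 signalling qPCR array covering 84 p53 pathway genes. Cells were exposed for 18 h, and compound and control wells both held 0.5% DMSO. Total RNA was extracted and purified. Fold-changes were calculated by the ΔΔCt method against the untreated sample, with β2-microglobulin (B2M) as the housekeeping gene. Each cell line was run in two independent biological replicates.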

[8] = system: Cellular tumor antigen p53 (Homo sapiens), P04637 [Y220C]; experiment: Activation of p53 Y220C mutant in human NUGC3 cells assessed as change in ATM mRNA level at 60 uM after 18 hrs by RT-PCR method relative to control; assay type: cell-based; in short: as §1
[9] = system: Cellular tumor antigen p53 (Homo sapiens), P04637 [Y220C]; experiment: Activation of p53 Y220C mutant in human NUGC3 cells assessed as change in CDC25A mRNA level at 60 uM after 18 hrs by RT-PCR method relative to control; assay type: cell-based; in short: as §1
[10] = system: Cellular tumor antigen p53 (Homo sapiens), P04637 [Y220C]; experiment: Activation of p53 Y220C mutant in human HuH7 cells assessed as increase in MDM2 mRNA level at 30 uM after 18 hrs by RT-PCR method; assay type: cell-based
In short: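 Real-time PCR. Cells were treated for 18 h, with 0.5% DMSO in both compound and control samples. Relative mRNA levels were quantified by the ΔΔCt method as fold-change against the untreated sample. Each sample was measured in triplicate, and data are given as mean ± SEM with an unpaired t-test.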

[11] = target: T1, Cellular tumor antigen p53; experiment: Activation of p53 in human NUGC4 cells assessed as change in ATR mRNA level at 60 uM after 18 hrs by RT-PCR method relative to control; assay type: cell-based; conditions: read-out: FC; in short: as §3
[12] = system: Cellular tumor antigen p53 (Homo sapiens), P04637 [Y220C]; experiment: Activation of p53 Y220C mutant in human NUGC3 cells assessed as change in PTEN mRNA level at 60 uM after 18 hrs by RT-PCR method relative to control; assay type: cell-based; in short: as §3
[13] = system: Cellular tumor antigen p53 (Homo sapiens), P04637 [Y220C]; experiment: Activation of p53 Y220C mutant in human NUGC3 cells assessed as change in CRADD mRNA level at 60 uM after 18 hrs by RT-PCR method relative to control; assay type: cell-based; in short: as §1
[14] = system: Cellular tumor antigen p53 (Homo sapiens), P04637 [Y220C]; experiment: Activation of p53 Y220C mutant in human NUGC3 cells assessed as change in RPRM mRNA level at 60 uM after 18 hrs by RT-PCR method relative to control; assay type: cell-based; in short: as §3
[15] = system: Cellular tumor antigen p53 (Homo sapiens), P04637 [Y220C]; experiment: Activation of p53 Y220C mutant in human NUGC3 cells assessed as change in BRCA2 mRNA level at 60 uM after 18 hrs by RT-PCR method relative to control; assay type: cell-based; in short: as §1
[16] = system: Cellular tumor antigen p53 (Homo sapiens), P04637 [Y220C]; experiment: Activation of p53 Y220C mutant in human NUGC3 cells assessed as change in PPM1D mRNA level at 60 uM after 18 hrs by RT-PCR method relative to control; assay type: cell-based; in short: as §3
[17] = system: Cellular tumor antigen p53 (Homo sapiens), P04637 [Y220C]; experiment: Activation of p53 Y220C mutant in human NUGC3 cells assessed as change in CCNB1 mRNA level at 60 uM after 18 hrs by RT-PCR method relative to control; assay type: cell-based; in short: as §1
[18] = system: Cellular tumor antigen p53 (Homo sapiens), P04637 [Y220C]; experiment: Activation of p53 Y220C mutant in human NUGC3 cells assessed as change in MLH1 mRNA level at 60 uM after 18 hrs by RT-PCR method relative to control; assay type: cell-based; in short: as §3
[19] = target: T1, Cellular tumor antigen p53; experiment: Activation of p53 in human NUGC4 cells assessed as change in MSH2 mRNA level at 60 uM after 18 hrs by RT-PCR method relative to control; assay type: cell-based; conditions: read-out: FC; in short: as §2
[20] = target: T1, Cellular tumor antigen p53; experiment: Activation of p53 in human NUGC4 cells assessed as change in FADD mRNA level at 60 uM after 18 hrs by RT-PCR method relative to control; assay type: cell-based; conditions: read-out: FC; in short: as §2
[21] = target: T1, Cellular tumor antigen p53; experiment: Activation of p53 in human NUGC4 cells assessed as change in BBC3 mRNA level at 60 uM after 18 hrs by RT-PCR method relative to control; assay type: cell-based; conditions: read-out: FC; in short: as §3
[22] = target: T1, Cellular tumor antigen p53; experiment: Activation of p53 in human NUGC4 cells assessed as change in KAT2B mRNA level at 60 uM after 18 hrs by RT-PCR method relative to control; assay type: cell-based; conditions: read-out: FC; in short: as §2
[23] = system: Cellular tumor antigen p53 (Homo sapiens), P04637 [Y220C]; experiment: Activation of p53 Y220C mutant in human NUGC3 cells assessed as change in EI24 mRNA level at 60 uM after 18 hrs by RT-PCR method relative to control; assay type: cell-based; in short: as §1
Huh-7 = experiment: Upregulation of BAX mRNA level in p53 Y220C mutant knockout human HuH7 cells at 30 uM after 18 hrs by RT-PCR method; assay type: functional, cell-based
[24] = system: Cellular tumor antigen p53 (Homo sapiens), P04637 [Y220C]; experiment: Activation of p53 Y220C mutant in human NUGC3 cells assessed as change in STAT1 mRNA level at 60 uM after 18 hrs by RT-PCR method relative to control; assay type: cell-based; in short: as §3
[25] = target: T1, Cellular tumor antigen p53; experiment: Activation of p53 in human NUGC4 cells assessed as change in EI24 mRNA level at 60 uM after 18 hrs by RT-PCR method relative to control; assay type: cell-based; conditions: read-out: FC; in short: as §2
[26] = system: Cellular tumor antigen p53 (Homo sapiens), P04637 [Y220C]; experiment: Activation of p53 Y220C mutant in human NUGC3 cells assessed as change in MSH2 mRNA level at 60 uM after 18 hrs by RT-PCR method relative to control; assay type: cell-based; in short: as §3
[27] = system: Cellular tumor antigen p53 (Homo sapiens), P04637 [Y220C]; experiment: Activation of p53 Y220C mutant in human NUGC3 cells assessed as change in BTG2 mRNA level at 60 uM after 18 hrs by RT-PCR method relative to control; assay type: cell-based; in short: as §1

SMILES: CCNC(=O)c1c(O)c(I)c(-n2cccc2)c2sc(N(CC)CC)nc12
- fold induction at 60 µM [1]: 0.9
- fold change (FC) [2]: 2
- fold change (FC) [3]: 1.3
- fold induction at 60 µM [4]: 1.3
- fold induction at 60 µM [5]: 0.7
- fold induction at 60 µM [6]: 0.7
- fold induction at 60 µM [7]: 0.8
- fold change (FC) [8]: 0.9
- fold change (FC) [9]: 0.6
- Activity [10]: Active
- fold induction at 60 µM [11]: 0.9
- fold change (FC) [12]: 1.1
- fold change (FC) [13]: 1.1
- fold change (FC) [14]: 1.4
- fold change (FC) [15]: 0.9
- fold change (FC) [16]: 0.9
- fold change (FC) [17]: 1.1
- fold change (FC) [18]: 5.4
- fold induction at 60 µM [19]: 0.7
- fold induction at 60 µM [20]: 0.9
- fold induction at 60 µM [21]: 1.3
- fold induction at 60 µM [22]: 1
- fold change (FC) [23]: 0.8
- Activity (Huh-7): inactive
- fold change (FC) [24]: 0.8
- fold induction at 60 µM [25]: 0.8
- fold change (FC) [26]: 5.3
- fold change (FC) [27]: 1.9
